pEC50: −log10 of the molar value. Counter-ions that a name gives are not always drawn.
Experiments:
[1] = Antioxidant activity assessed as DPPH radical scavenging activity after 30 mins by spectrophotometry; format: physicochemical
RAW264.7 [2] = assay: Antiinflammatory activity in mouse RAW264.7 cells assessed as inhibition of LPS-induced nitric oxide production at 100 uM pre-incubated for 2 hrs before LPS stimulation for 16 hrs by Griess method; format: functional
Outline: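 RAW 264.7 cells (1.6 × 10^6 cells/mL) in F-12 Ham medium with 10% FBS, glutamate and penicillin-streptomycin. Compounds were given as DMSO stock diluted 1:100 in medium, final 100 µM, and concentration was checked by UV absorbance. After 2 h at 37 °C, LPS was added to a final 100 ng/mL and cells were incubated 16 h. Aminoguanidine was the positive control; mean ± S.D., n = 3.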

RAW264.7 [3] = assay: Cytotoxicity against mouse RAW264.7 cells assessed as cell viability at 100 uM pre-incubated for 2 hrs before LPS stimulation for 16 hrs followed by 4 hrs incubation by alamar blue assay; format: cell-based; settings: raw264.7, 100 µM
Outline: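 Viability was read on the RAW 264.7 cells left after supernatant removal in the LPS/NO assay (100 µM compound, 2 h pre-incubation, LPS 100 ng/mL for 16 h). AlamarBlue was added and plates were incubated 4 h at 37 °C. Absorbance was read at 570 nm (reference 655 nm).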

| Structure (SMILES) | pEC50 [1] | inhibition at 100 µM (RAW264.7 [2]) [%] | Activity (RAW264.7 [3]) |
| --- | --- | --- | --- |
| O=C1c2c(O)cc(O)cc2O[C@@H](c2ccc(O)cc2)[C@@H]1O | < 4.00 | < 10 | – |
| O=C1c2c(O)cc(O)cc2O[C@@H](c2ccc(O)c(O)c2)[C@@H]1O | 4.90 | < 10 | – |
| O=C(O)c1cc(O)c(O)c(O)c1 | 5.00 | – | – |
| O=C1c2c(O)cc(O)cc2O[C@@H](c2ccccc2)[C@@H]1O | < 4.00 | < 10 | – |
| O=C1c2c(O)cc(O)cc2O[C@H](c2ccccc2O)[C@H]1O | < 4.00 | 40 | Non-toxic |
| O=C1c2c(O)cc(O)cc2O[C@@H](c2ccccc2O)[C@@H]1O | < 4.00 | < 15 | Non-toxic |
| O=C1c2c(O)cc(O)cc2O[C@H](c2cccc(O)c2)[C@H]1O | < 4.00 | 35 | Non-toxic |
| O=C1c2c(O)cc(O)cc2O[C@@H](c2cccc(O)c2)[C@@H]1O | < 4.00 | < 15 | Non-toxic |
| O=C1c2c(O)cc(O)cc2O[C@H](c2cccc(O)c2O)[C@H]1O | 4.90 | 70 | Non-toxic |
| O=C1c2c(O)cc(O)cc2O[C@@H](c2cccc(O)c2O)[C@@H]1O | 4.88 | 45 | Non-toxic |
| O=C1c2c(O)cc(O)cc2O[C@@H](c2ccc(O)cc2O)[C@@H]1O | < 4.00 | < 10 | – |
| O=C1c2c(O)cc(O)cc2O[C@H](c2cc(O)ccc2O)[C@H]1O | 4.61 | 30 | Non-toxic |
| O=C1c2c(O)cc(O)cc2O[C@@H](c2cc(O)ccc2O)[C@@H]1O | 4.60 | < 15 | Non-toxic |
| O=C1c2c(O)cc(O)cc2O[C@H](c2cc(O)cc(O)c2)[C@H]1O | < 4.00 | < 10 | – |
| O=C1c2c(O)cc(O)cc2O[C@@H](c2cc(O)cc(O)c2)[C@@H]1O | < 4.00 | < 10 | – |
| COc1cccc([C@H]2Oc3cc(O)cc(O)c3C(=O)[C@@H]2O)c1 | < 4.00 | < 10 | – |
| COc1cccc([C@@H]2Oc3cc(O)cc(O)c3C(=O)[C@H]2O)c1 | < 4.00 | < 10 | – |
| COc1ccc([C@@H]2Oc3cc(O)cc(O)c3C(=O)[C@H]2O)cc1 | < 4.00 | < 10 | – |

| Structure (SMILES) | pEC50 [1] | inhibition at 100 µM (RAW264.7 [2]) [%] | Activity (RAW264.7 [3]) |
| --- | --- | --- | --- |
| COc1cccc([C@H]2Oc3cc(O)cc(O)c3C(=O)[C@@H]2O)c1OC | < 4.00 | < 10 | – |
| COc1cccc([C@@H]2Oc3cc(O)cc(O)c3C(=O)[C@H]2O)c1OC | < 4.00 | < 10 | – |
| COc1ccc([C@H]2Oc3cc(O)cc(O)c3C(=O)[C@@H]2O)c(OC)c1 | < 4.00 | < 10 | – |
| COc1ccc([C@@H]2Oc3cc(O)cc(O)c3C(=O)[C@H]2O)c(OC)c1 | < 4.00 | < 10 | – |
| COc1ccc(OC)c([C@H]2Oc3cc(O)cc(O)c3C(=O)[C@@H]2O)c1 | < 4.00 | < 10 | – |
| COc1ccc(OC)c([C@@H]2Oc3cc(O)cc(O)c3C(=O)[C@H]2O)c1 | < 4.00 | < 10 | – |
| COc1cc(OC)cc([C@H]2Oc3cc(O)cc(O)c3C(=O)[C@@H]2O)c1 | < 4.00 | < 10 | – |
| COc1cc(OC)cc([C@@H]2Oc3cc(O)cc(O)c3C(=O)[C@H]2O)c1 | < 4.00 | < 10 | – |
| COc1ccc([C@H]2Oc3cc(O)cc(O)c3C(=O)[C@@H]2O)cc1 | < 4.00 | < 10 | – |
| COc1ccccc1C1Oc2cc(O)cc(O)c2C(=O)C1O (racemic) | < 4.00 | < 10 | – |
| COc1cccc(OC)c1C1Oc2cc(O)cc(O)c2C(=O)C1O (racemic) | < 4.00 | < 10 | – |
| COc1ccc(C2Oc3cc(O)cc(O)c3C(=O)C2O)cc1OC (racemic) | < 4.00 | < 10 | – |
| O=C1c2c(O)cc(O)cc2O[C@H](c2ccc(O)c(O)c2)[C@H]1O [(+)-TAXIFOLIN] | 4.86 | < 10 | – |
| O=C1c2c(O)cc(O)cc2O[C@H](c2ccc(O)cc2)[C@H]1O [DIHYDROKAEMPFEROL] | < 4.00 | < 10 | – |
| O=C1c2c(O)cc(O)cc2O[C@H](c2ccc(O)cc2O)[C@H]1O [DIHYDROMORIN] | < 4.00 | < 10 | – |
| N=C(N)NN [PIMAGEDINE HYDROCHLORIDE] | – | 72 | – |
| O=C1c2c(O)cc(O)cc2O[C@H](c2ccccc2)[C@H]1O [PINOBAKSIN] | < 4.00 | < 10 | – |
